Source: ChEMBL document CHEMBL4020760, “Discovery of a Small Molecule Probe That Post-Translationally Stabilizes the Survival Motor Neuron Protein for the Treatment of Spinal Muscular Atrophy” (J Med Chem, 2017)
≈ marks a conversion by molar mass, not a printed value. Calls of active or inactive are those of the source. The calls are words filed in the database; no cut-off is given here. Peptide text beside a SMILES is read from it. * marks the point of attachment. Cbz = O=C(OCc1ccccc1)*

Experiments:
[1] = Aqueous solubility of the compound at pH 7.4; format: physicochemical; details: aqueous solution
How it was run: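 Kinetic solubility measured in aqueous medium at pH 7.4.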

[2] = biological target: Survival motor neuron protein (Homo sapiens) (UniProt Q16637); assay: Stabilization of human SMN protein expressed in HEK293 cells expressing SMN2 promoter after 24 hrs by luciferase reporter gene assay relative to control; format: cell-based
How it was run: (§1)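 SMN2-luc reporter cells seeded at 25,000/well overnight, then treated 24 h with six doses (3-fold serial dilutions, top final 10 or 30 μM), 0.1% DMSO. Firefly and Renilla luciferase read by dual-luciferase assay, normalized to DMSO as percent; EC50 and maximal activation from curves. Mean ± SEM, ≥3 trials.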

[3] = test system: Liver; assay: (§2) Half life in mouse liver microsomes; format: ADME, microsome; details: microsomes
How it was run: (§3)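 Compound stability in mouse and human liver microsomes, expressed as half-life in min.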

[4] = test system: HEK293; assay: Inhibition of autophagy in HEK293 cells assessed as increase in LC3-2 level at 10 uM after 8 hrs by immunoblot analysis; details: Homo sapiens
[5] = test system: HEK293; assay: Inhibition of autophagy in HEK293 cells assessed as increase in p62 level at 10 uM after 8 hrs by immunoblot analysis; details: Homo sapiens
[6] = test system: Plasma; assay: Half life in mouse plasma after 60 mins; format: ADME, cell-free; details: 1 h
[7] = biological target: Survival motor neuron protein (Homo sapiens) (UniProt Q16637); assay: Stabilization of human luc fused SMN protein expressed in HEK293 cells at 10 uM after 24 hrs in presence of 10 uM cycloheximide by luciferase reporter gene assay; format: cell-based
How it was run: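 SMN2-luciferase reporter cells were maintained in high-glucose DMEM with 10% FBS, Pen/Strep and hygromycin at 37 °C. They were treated at the same time with cycloheximide (10 μM), to block protein synthesis, and with compound or DMSO. Cells were lysed at set time points, and SMN2-luc (firefly) and Renilla-luc activities were read by dual-luciferase assay.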

[8] = biological target: Survival motor neuron protein (Homo sapiens) (UniProt Q16637); assay: Stabilization of SMN protein in HEK293 cells assessed as increase in SMN protein half life at 10 uM by pulse-chase experiment; format: cell-based
[9] = Stabilization of human […] expressed in HEK293 cells expressing SMN2 promoter after 24 hrs by luciferase reporter gene assay; format: cell-based; details: HEK293, 24 h; how it was run: as §1
[10] = test system: Renilla; assay: Effect on renilla recombinant luciferase protein expressed in HEK293 cells at 10 uM after 24 hrs in presence of 10 uM cycloheximide by renilla luciferase reporter gene assay; format: cell-based
How it was run: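 SMN2-luc reporter cells given cycloheximide (10 μM) together with compound (10 μM) or DMSO. Lysed at set time points; SMN-luc and Renilla-luc activities measured.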

[11] = test system: HEK293; assay: Stabilization of human […] expressed in HEK293 cells expressing SMN2 promoter after 24 hrs by luciferase reporter gene assay relative to control; format: cell-based; details: in the assay text read “SMN protein” for “SMN mRNA”; how it was run: as §1
[12] = Cmax in mouse plasma at 20 mg/kg, ip; format: ADME, organism-based; parameters: dose 20 mg/kg, route intraperitoneal; details: plasma
[13] = test system: Plasma; assay: Cmax in mouse plasma at 20 mg/kg, ip after 30 mins; format: ADME, organism-based; parameters: dose 20 mg/kg, route intraperitoneal; details: in vivo, 0.5 h, BLD = below limit of detection
[14] = biological target: Survival motor neuron protein (Homo sapiens) (UniProt Q16637); assay: Stabilization of SMN protein in 3813T fibroblasts derived from human SMA patient assessed as increase in SMN protein level after 48 hrs by SDS-PAGE and immunoblot
How it was run: (§4)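 hTERT-immortalized SMA patient 3813T fibroblasts seeded at 6000/well, next day dosed for 48 h at indicated concentrations, 0.1% DMSO. Lysed in boiling buffer (150 mM NaCl, 10 mM Tris pH 8.0, 2% SDS), run on 10% SDS-PAGE, SMN immunoblotted, normalized to tubulin or actin as fold over DMSO; one-way ANOVA with Dunnett.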

[15] = test system: Liver; assay: Half life in human liver microsomes; format: ADME, microsome; how it was run: as §3
[16] = biological target: Survival motor neuron protein (Homo sapiens) (UniProt Q16637); assay: Stabilization of SMN protein in 3813T fibroblasts derived from human SMA patient assessed as increase in SMN protein level at 2 uM after 48 hrs by SDS-PAGE and immunoblot
[17] = biological target: Survival motor neuron protein (Homo sapiens) (UniProt Q16637); assay: Stabilization of SMN protein in 3813T fibroblasts derived from human SMA patient assessed as increase in SMN protein level at 2 uM after 48 hrs by SDS-PAGE and immunoblot; how it was run: as §4
[18] = Cmax in mouse brain at 20 mg/kg, ip; format: ADME, organism-based; parameters: dose 20 mg/kg, route intraperitoneal
[19] = biological target: Survival motor neuron protein (Homo sapiens) (UniProt Q16637); assay: Stabilization of SMN protein in 3813T fibroblasts derived from human SMA patient assessed as increase in SMN protein level after 48 hrs by SDS-PAGE and immunoblot
[20] = test system: Brain; assay: Cmax in mouse brain at 20 mg/kg, ip after 30 mins; format: ADME, organism-based; parameters: dose 20 mg/kg, route intraperitoneal; details: in vivo, 0.5 h, BLD = below limit of detection
[21] = species on record: Homo sapiens; assay: Inhibition of proteasome in HEK293 cells assessed as increase in polyubiquitinated protein level at 1 and 10 uM incubated for 2 hrs by SDS-PAGE analysis; format: cell-based
How it was run: (§5)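 HEK293 cells pretreated 2 h with test compound or MG-132 (1 and 10 μM), then DMSO or cycloheximide (10 μM) added and incubated a further 6 h; final DMSO 0.2%. Lysates run on 4–15% gradient SDS-PAGE; anti-ubiquitin blot for polyubiquitinated proteins, tubulin as loading control.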

[22] = species on record: Homo sapiens; assay: Inhibition of proteasome in HEK293 cells assessed as stabilization of SMN protein by measuring increase in SMN protein half life at 10 uM by pulse-chase experiment; format: cell-based
[23] = test system: HEK293; assay: Effect on cycloheximide-induced reduction in basal level of polyubiquitinated protein level in HEK293 cells at 1 uM pretreated for 2 hrs followed by cycloheximide addition measured after 6 hrs by SDS-PAGE analysis; format: functional, cell-based; details: Homo sapiens; how it was run: as §5
[24] = test system: HEK293; assay: Effect on human luciferase-tagged SMN mRNA expressed in HEK293 cells assessed as SMN exon 7 included transcript at 10 uM after 24 hrs by qRT-PCR relative to GAPDH mRNA expression; format: cell-based
How it was run: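 SMN2-luciferase reporter cells treated with compound; total RNA isolated with Trizol, DNase I treated and reverse transcribed. SYBR Green qPCR for SMN exon 7-included and full-length transcripts, with GAPDH as reference.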

[25] = as §2; format: ADME, microsome; details: liver microsomes; how it was run: as §3

Sequence of Survival motor neuron protein (Homo sapiens) (Q16637 whole entry, the tested form may be a part): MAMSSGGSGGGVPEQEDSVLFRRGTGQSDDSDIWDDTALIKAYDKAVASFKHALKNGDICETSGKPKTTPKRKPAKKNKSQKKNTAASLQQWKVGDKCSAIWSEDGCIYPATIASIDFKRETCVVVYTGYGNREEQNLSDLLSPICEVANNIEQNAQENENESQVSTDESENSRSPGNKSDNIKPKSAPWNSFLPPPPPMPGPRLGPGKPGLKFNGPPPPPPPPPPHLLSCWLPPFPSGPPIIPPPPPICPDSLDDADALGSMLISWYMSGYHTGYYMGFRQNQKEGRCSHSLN

CC(C)c1cc(C(=O)Nc2nc3ccccc3[nH]2)no1
solubility kinetic [1]: 12 µM (≈ 3.24 µg/mL) | Activity [2]: 211% | t1/2 [3]: < 5 min

O=C(Nc1ccc(F)c(Cl)c1)c1cc(C2CCCC2)on1
Activity [2]: inactive

CC(C)c1cc(C(=O)Nc2ccncc2)no1
Activity [2]: inactive

CC(C)c1cc(C(=O)Nc2nc3ccccc3s2)no1
Activity [2]: 124%

CCc1cc(C(=O)Nc2ccc(F)c(Cl)c2)no1
Activity [2]: 165%

O=C(Nc1ccc(F)c(Cl)c1)c1cc(Cc2ccccc2)on1
Activity [2]: 116%

O=C(Nc1ccc(F)c(Cl)c1)c1ccon1
Activity [2]: inactive

CC(C)c1cc(C(=O)Nc2cccc(F)c2)no1
solubility kinetic [1]: 49 µM (≈ 12.2 µg/mL) | Activity [2]: 180% | t1/2 [3]: < 5 min

CC(C)c1cc(C(=O)Oc2ccc(F)c(Cl)c2)no1
Activity [2]: inactive

CCN(CC)CCCC(C)Nc1ccnc2cc(Cl)ccc12 (stereo unspecified)
Activity [4]: Active | Activity [5]: Active

CC(C)c1cc(C(=O)N2CCc3ccccc32)no1
t1/2 [6]: < 5 min | Activity [2]: 164%

O=C(Nc1ncc(C2CCC2)s1)c1ccc(F)c(Cl)c1
t1/2 [3]: < 5 min

CC(C)c1cc(C(=O)Nc2ccccc2F)no1
t1/2 [6]: 9 min | Activity [2]: 175%

CC(C)c1cc(C(=S)Nc2ccc(F)c(Cl)c2)no1
Activity [2]: 120%

CC(C)c1cc(C(=O)Nc2ccc(F)cc2)no1
Activity [2]: 182%

CC(C)Cc1cc(C(=O)Nc2ccc(F)c(Cl)c2)no1
Activity [2]: 180%

Cc1ccccc1NC(=O)c1cc(C(C)C)on1
Activity [2]: 125%

COc1cc2c(c(OC)c1OC)C(c1cc(Br)ccc1F)CC(=O)N2 (stereo unspecified)
Activity [7]: Active | Activity [8]: inactive | EC50 [9]: 8.3 µM | Activity [10]: Active | Activity [11]: 186%

Cc1ccc(NC(=O)c2cc(C(C)C)on2)cc1
Activity [2]: 200%

CC(C)c1cc(C(=O)Nc2ccccn2)no1
Cmax [12]: 2 to 3 ng/mL | t1/2 [6]: < 5 min | Cmax [13]: Bld | Activity [14]: Dose-dependent effect | t1/2 [15]: > 120 min | solubility kinetic [1]: 77 µM (≈ 17.8 µg/mL) | fold change (FC) [16]: 2 | fold change (FC) [17]: 2 | Cmax [18]: 5 to 6 ng/mL | Activity [2]: 195% | Activity [19]: Dose-dependent effect | t1/2 [3]: > 120 min | Cmax [20]: Bld

CC(C)c1cc(C(=O)Nc2nc3ccccc3n2C)no1
Activity [2]: 219%

CC(C)c1cc(C(=O)Nc2ccc(Cl)cc2)no1
Activity [2]: 168%

CC(C)c1cc(C(=O)Nc2ccccc2)no1
t1/2 [6]: 8 min | solubility kinetic [1]: 59 µM (≈ 13.6 µg/mL) | Activity [2]: 190% | t1/2 [3]: < 5 min

CC(C)c1cc(C(=O)Nc2ncco2)no1
Activity [2]: inactive

CC(C)c1cc(NC(=O)c2ccc(F)c(Cl)c2)no1
t1/2 [6]: 183 min | Activity [2]: 188%

COc1cccc(NC(=O)c2cc(C(C)C)on2)c1
Activity [2]: 147%

COc1ccccc1NC(=O)c1cc(C(C)C)on1
Activity [2]: 80%

CC(C)c1cc(NC(=O)Nc2ccc(F)c(Cl)c2)no1
Activity [2]: inactive

O=C(Nc1ccc(F)c(Cl)c1)c1cc(C2CCCCC2)on1
Activity [2]: inactive

O=C(Nc1ccc(F)c(Cl)c1)c1cc(-c2ccccc2)on1
Activity [2]: inactive

CC(C)C[C@@H](C=O)NC(=O)[C@H](CC(C)C)NC(=O)[C@H](CC(C)C)NC(=O)OCc1ccccc1 (Cbz-Leu-Leu-Leu-aldehyde)
inhibition [21]: Active | inhibition [22]: Active | Activity [23]: Active

CC(C)(C)c1cc(C(=O)Nc2ccc(F)c(Cl)c2)no1
Activity [2]: 140%

CC(C)c1cc(C(=O)Nc2cccnc2)no1
Activity [2]: 94%

CC(C)c1cc(C(=O)Nc2ccccc2Cl)no1
Activity [2]: 114%

Cc1cc(C(=O)Nc2ccc(F)c(Cl)c2)no1
Activity [2]: inactive

CC(C)c1cc(NC(=O)c2ccc(F)c(Cl)c2)on1
Activity [2]: 137%

CC(C)c1cc(CNc2ccc(F)c(Cl)c2)no1
Activity [2]: 137%

O=C(CCCCCCC(=O)Nc1ccccc1)NO
Activity [7]: Active | Activity [10]: Active

Cc1c(C(=O)Nc2ccc(F)c(Cl)c2)noc1C(C)C
t1/2 [6]: 76 min | Activity [2]: 182% | t1/2 [3]: < 5 min

CC(C)c1cc(C(=O)Nc2ccc(F)c(Cl)c2)no1
Activity [7]: Active | t1/2 [6]: 13 min | Activity [8]: Active | solubility kinetic [1]: 6 µM (≈ 1.7 µg/mL) | Activity [24]: inactive | Activity [10]: inactive | Activity [2]: 242% | half-life [25]: ≤ 5 min

CC(C)c1cc(C(=O)NC2Cc3ccccc3C2)no1
Activity [2]: inactive

CC(C)c1cc(C(=O)Nc2cccc(Cl)c2)no1
Activity [2]: 160%

CC(C)c1cc(C(=O)Nc2nccs2)no1
Activity [2]: 166%

Cc1cccc(NC(=O)c2cc(C(C)C)on2)c1
Activity [2]: 150%

CC(C)c1cc(C(=O)N(C)c2ccc(F)c(Cl)c2)no1
t1/2 [6]: 5 min | Activity [2]: inactive

CC(C)c1nc(NC(=O)c2ccc(F)c(Cl)c2)cs1
Activity [2]: 131%
